# Measurements published in ChEMBL document CHEMBL1149812, “Synthesis of N-aryl-5-amino-4-cyanopyrazole derivatives as potent xanthine oxidase inhibitors” (Eur J Med Chem, 2008).
# Key:
# [1] = target: T1, Xanthine dehydrogenase/oxidase (Homo sapiens, UniProt P47989); assay: Inhibition of xanthine oxidase
# Summary of the method: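 Enzyme preincubated 15 min at room temperature: xanthine oxidase 0.066 U/mL in 50 mM potassium dihydrogen phosphate pH 7.4 with compound in DMSO (1% final). Started with 100 µM xanthine plus 1 mM EDTA. Mean ± SEM of 3 experiments, each in triplicate.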
# MCF7 = assay: Growth inhibition of human MCF7 cells after 48 hrs; format: functional; settings: MCF7, 48 h
# Summary of the method: (§1)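 SRB protein-stain assay following the NCI screening protocol. Cells kept adherent in RPMI-1640 with 5% heat-inactivated FBS, 2 mM glutamine and 50 µg/mL gentamicin at 37 °C under 5% CO2. Seeded at 7.5 × 10^4 cells/mL (NCI-H460) or 1.5 × 10^5 cells/mL (MCF-7, SF-268). Exposed 48 h to five concentrations, top 150 µM, DMSO ≤0.25%. […] Mean ± SEM of 1–6 experiments in duplicate.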
# SF-268 = assay: Growth inhibition of human SF268 cells after 48 hrs; format: functional; settings: SF-268, 48 h; summary of the method: as §1
# NCI-H460 = assay: Growth inhibition of human NCI-H460 cells after 48 hrs; format: functional; settings: NCI-H460, 48 h; summary of the method: as §1
# [2] = target: T1, Xanthine dehydrogenase/oxidase; assay: Activity of xanthine oxidase assessed as change in absorbance per min at 0.025 uM in presence of xanthine
# Summary of the method: (§2)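 Kinetic runs: xanthine oxidase (0.066 U/mL) in 50 mM potassium dihydrogen phosphate pH 7.4 preincubated 15 min at room temperature with inhibitor in DMSO (1% final). Started with xanthine at 100, 75, 50 or 25 µM plus 1 mM EDTA. Uric acid formation read at 295 nm over 2 min as ΔA/min. Vmax and Km taken from Lineweaver–Burk plots.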
# [3] = target: T1, Xanthine dehydrogenase/oxidase; assay: Activity of xanthine oxidase assessed as change in absorbance per min at 0.1 uM in presence of xanthine; summary of the method: as §2
# [4] = target: T1, Xanthine dehydrogenase/oxidase; assay: Activity of xanthine oxidase assessed as change in absorbance per min at 10 uM in presence of xanthine; summary of the method: as §2
# [5] = target: T1, Xanthine dehydrogenase/oxidase; assay: Activity of xanthine oxidase assessed as change in absorbance per min at 40 uM in presence of xanthine; summary of the method: as §2
# [6] = target: T1, Xanthine dehydrogenase/oxidase; assay: Inhibition of xanthine oxidase at 100 uM
# T1 sequence (P47989 whole entry): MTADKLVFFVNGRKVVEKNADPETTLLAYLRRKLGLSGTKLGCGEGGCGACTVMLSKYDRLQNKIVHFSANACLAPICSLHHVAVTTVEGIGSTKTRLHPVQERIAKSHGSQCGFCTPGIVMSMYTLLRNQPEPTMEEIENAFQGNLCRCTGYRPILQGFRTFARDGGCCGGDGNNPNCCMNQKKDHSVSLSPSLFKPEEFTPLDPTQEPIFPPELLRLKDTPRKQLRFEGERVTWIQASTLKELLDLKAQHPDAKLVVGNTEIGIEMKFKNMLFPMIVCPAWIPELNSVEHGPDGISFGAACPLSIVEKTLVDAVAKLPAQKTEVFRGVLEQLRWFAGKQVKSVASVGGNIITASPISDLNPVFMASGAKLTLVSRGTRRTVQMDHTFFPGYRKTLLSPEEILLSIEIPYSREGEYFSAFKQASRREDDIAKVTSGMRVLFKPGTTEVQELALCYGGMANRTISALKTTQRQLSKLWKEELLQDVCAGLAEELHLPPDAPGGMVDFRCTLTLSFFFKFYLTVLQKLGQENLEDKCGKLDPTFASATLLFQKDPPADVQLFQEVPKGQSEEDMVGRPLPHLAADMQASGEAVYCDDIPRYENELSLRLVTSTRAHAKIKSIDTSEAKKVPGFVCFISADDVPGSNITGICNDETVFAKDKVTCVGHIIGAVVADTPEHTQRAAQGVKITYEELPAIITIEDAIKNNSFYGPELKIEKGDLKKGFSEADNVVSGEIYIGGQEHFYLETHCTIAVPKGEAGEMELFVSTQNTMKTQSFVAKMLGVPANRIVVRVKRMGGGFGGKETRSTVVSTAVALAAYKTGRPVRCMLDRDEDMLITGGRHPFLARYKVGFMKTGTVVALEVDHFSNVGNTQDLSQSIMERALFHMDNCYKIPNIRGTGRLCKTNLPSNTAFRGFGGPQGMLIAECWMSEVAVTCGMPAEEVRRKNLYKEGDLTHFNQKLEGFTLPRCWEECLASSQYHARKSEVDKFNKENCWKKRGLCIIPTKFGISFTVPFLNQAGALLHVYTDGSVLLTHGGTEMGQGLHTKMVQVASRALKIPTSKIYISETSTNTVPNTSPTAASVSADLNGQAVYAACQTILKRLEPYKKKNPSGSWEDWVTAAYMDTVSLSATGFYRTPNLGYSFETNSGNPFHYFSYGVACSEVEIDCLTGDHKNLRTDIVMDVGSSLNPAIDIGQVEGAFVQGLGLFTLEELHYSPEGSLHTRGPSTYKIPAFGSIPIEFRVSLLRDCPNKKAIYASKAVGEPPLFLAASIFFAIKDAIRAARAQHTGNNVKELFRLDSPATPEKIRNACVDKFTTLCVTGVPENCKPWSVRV
SMILES,IC50 [1],GI50 (MCF7),GI50 (SF-268),GI50 (NCI-H460),further results
Cc1ccc(-n2ncc(C#N)c2N)cc1,> 100 µM,> 150 µM,> 150 µM,> 150 µM,–
N#Cc1ccc(-n2ncc(C#N)c2N)cc1,> 100 µM,> 150 µM,> 150 µM,> 150 µM,–
COc1ccc(-n2ncc(C#N)c2N)cc1,> 100 µM,> 150 µM,> 150 µM,> 150 µM,–
Nc1ncnc2c1cnn2-c1ccc(C(F)(F)F)cc1,0.18 µM,–,–,–,–
COC(=O)CNC(=O)c1ccc(-n2ncc3c(N)ncnc32)cc1,0.08 µM,> 150 µM,> 150 µM,> 150 µM,deltaA [2]: 0.16; deltaA [3]: 0.13
N#Cc1cnn(-c2ccc([N+](=O)[O-])cc2)c1N,> 100 µM,64 µM,135 µM,128 µM,–
N#Cc1cnn(-c2ccc(Cl)cc2)c1N,> 100 µM,> 150 µM,> 150 µM,> 150 µM,–
COc1ccc(-n2ncc3c(N)ncnc32)cc1,19.6 µM,> 150 µM,> 150 µM,> 150 µM,–
Nc1ncnc2c1cnn2-c1ccc(C(=O)O)cc1,81 µM,–,–,–,–
N#Cc1cnn(-c2ccc(C(F)(F)F)cc2)c1N,> 100 µM,> 150 µM,> 150 µM,> 150 µM,–
N#Cc1ccc(-n2ncc3c(N)ncnc32)cc1,0.4 µM,–,–,–,–
Cc1ccc(-n2ncc3c(N)ncnc32)cc1,17.4 µM,–,–,–,–
N#Cc1cnn(-c2ccc(C(=O)O)cc2)c1N,36.1 µM,–,–,–,deltaA [4]: 0.12; deltaA [5]: 0.08
CC(=O)OC[C@H]1O[C@@H](Nc2ncnc3c2cnn3-c2ccc(C(=O)O)cc2)[C@H](OC(C)=O)[C@@H](OC(C)=O)[C@@H]1OC(C)=O,18.4 µM,> 150 µM,> 150 µM,> 150 µM,–
Nc1ncnc2c1cnn2-c1ccc([N+](=O)[O-])cc1,2.2 µM,–,–,–,–
COC(=O)CNC(=O)c1ccc(-n2ncc(C#N)c2N)cc1,37.9 µM,> 150 µM,> 150 µM,> 150 µM,deltaA [4]: 0.23; deltaA [5]: 0.09
CC(=O)OC[C@H]1O[C@@H](Nc2c(C#N)cnn2-c2ccc(C(=O)O)cc2)[C@H](OC(C)=O)[C@@H](OC(C)=O)[C@@H]1OC(C)=O,> 100 µM,–,–,–,–
Oc1ncnc2[nH]ncc12 [ALLOPURINOL],–,–,–,–,inhibition at 100 µM [6]: 96.3%
COc1cccc2c1C(=O)c1c(O)c3c(c(O)c1C2=O)C[C@@](O)(C(=O)CO)C[C@@H]3O[C@H]1C[C@H](N)[C@H](O)[C@H](C)O1 [DOXORUBICIN],–,0.0428 µM,0.093 µM,0.094 µM,–
